Test results reported in ChEMBL document CHEMBL1158387, “Regioselective synthetic approaches towards 1,2,8,9-tetraazadispiro[4.1.4.2]trideca-2,9-dien-6-ones of potential antimicrobial properties” (2009).
≈ marks a conversion by molar mass, not a printed value. Calls of active or inactive are those of the source. No cut-off for these calls is given here.

Assays:
Format in all cases: functional
Staphylococcus aureus = test: Antibacterial activity against Staphylococcus aureus ATCC 25923 after 18 hrs by agar dilution technique
In short: (§1)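 Agar dilution per CLSI; compounds dissolved in DMSO; plates incubated at 37 °C for 18 h; MIC taken as lowest compound concentration spot with no growth. Standard ATCC strains.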

Enterococcus faecalis = test: Antibacterial activity against Enterococcus faecalis ATCC 29212 after 18 hrs by agar dilution technique; in short: as §1
Streptococcus agalactiae = test: Antibacterial activity against Streptococcus agalactiae […] after 18 hrs by agar dilution technique; in short: as §1
Escherichia coli = test: Antibacterial activity against Escherichia coli ATCC 25922 after 18 hrs by agar dilution technique; in short: as §1
Klebsiella pneumoniae = test: Antibacterial activity against Klebsiella pneumoniae ATCC 33495 after 18 hrs by agar dilution technique; in short: as §1
Proteus vulgaris = test: Antibacterial activity against Proteus vulgaris ATCC 13315 after 18 hrs by agar dilution technique; in short: as §1
Candida albicans = test: Antifungal activity against Candida albicans ATCC 20260 after 18 hrs by agar dilution technique
In short: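 Agar dilution per CLSI with compounds dissolved in DMSO and spotted onto agar against ATCC standard strains. Plates were incubated at 37 °C for 18 h.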

| SMILES | MIC (Staphylococcus aureus; ATCC 25923, 18 h) [µg/mL] | MIC (Enterococcus faecalis; ATCC 29212, 18 h) [µg/mL] | MIC (Streptococcus agalactiae) | MIC (Escherichia coli; ATCC 25922, 18 h) [µg/mL] | MIC (Klebsiella pneumoniae; ATCC 33495, 18 h) [µg/mL] | MIC (Proteus vulgaris; ATCC 13315, 18 h) [µg/mL] | MIC (Candida albicans) | MIC (Staphylococcus aureus) | MIC (Enterococcus faecalis) | MIC (Escherichia coli) | MIC (Klebsiella pneumoniae) | MIC (Proteus vulgaris) | MIC (Candida albicans; ATCC 20260, 18 h) [µg/mL] |
| --- | --- | --- | --- | --- | --- | --- | --- | --- | --- | --- | --- | --- | --- |
| O=C(O)c1cn(C2CC2)c2cc(N3CCNCC3)c(F)cc2c1=O [CIPROFLOXACIN] | 0.3 (≈ 0.905 µM) | 0.3 (≈ 0.905 µM) | 0.6 µg/mL (≈ 1.81 µM) | 0.3 (≈ 0.905 µM) | 1.3 (≈ 3.92 µM) | 0.3 (≈ 0.905 µM) | inactive |  |  |  |  |  |  |
| O=C1C2(CCC13C(c1ccc(F)cc1)C(c1ccccc1)=NN3c1ccccc1)C(c1ccc(F)cc1)C(c1ccccc1)=NN2c1ccccc1 (centres undefined) | 5 (≈ 7.3 µM) | 10 (≈ 14.6 µM) | 10 µg/mL (≈ 14.6 µM) | 5 (≈ 7.3 µM) | 10 (≈ 14.6 µM) | 10 (≈ 14.6 µM) | inactive |  |  |  |  |  |  |
| O=C1/C(=C/c2ccc(F)cc2)CC[C@@]12[C@H](c1ccc(F)cc1)C(c1ccccc1)=NN2c1ccccc1 | 10 (≈ 20.4 µM) | 5 (≈ 10.2 µM) | 5 µg/mL (≈ 10.2 µM) | 10 (≈ 20.4 µM) | 2.5 (≈ 5.1 µM) | 5 (≈ 10.2 µM) | inactive |  |  |  |  |  |  |
| Cc1ccc(N2N=C(c3ccccc3)C(c3ccccc3)C23CCC2(C3=O)C(c3ccccc3)C(c3ccccc3)=NN2c2ccc(C)cc2)cc1 (centres undefined) | 2.5 (≈ 3.69 µM) | 5 (≈ 7.39 µM) | 2.5 µg/mL (≈ 3.69 µM) | 10 (≈ 14.8 µM) | 5 (≈ 7.39 µM) | 5 (≈ 7.39 µM) | inactive |  |  |  |  |  |  |
| O=C1C2(CCC13C(c1ccccc1)C(c1ccccc1)=NN3c1ccccc1)C(c1ccccc1)C(c1ccccc1)=NN2c1ccccc1 (centres undefined) | 1.3 (≈ 2 µM) | 2.5 (≈ 3.85 µM) | 2.5 µg/mL (≈ 3.85 µM) | 10 (≈ 15.4 µM) | 10 (≈ 15.4 µM) | 10 (≈ 15.4 µM) | inactive |  |  |  |  |  |  |
| Cc1ccc(N2N=C(c3ccccc3)[C@@H](c3ccccc3)[C@@]23CC/C(=C\c2ccccc2)C3=O)cc1 | 0.6 (≈ 1.28 µM) | 1.3 (≈ 2.77 µM) | 1.3 µg/mL (≈ 2.77 µM) | 5 (≈ 10.7 µM) | 2.5 (≈ 5.34 µM) | 5 (≈ 10.7 µM) | inactive |  |  |  |  |  |  |
| O=C1/C(=C/c2ccccc2)CC[C@@]12[C@H](c1ccccc1)C(c1ccccc1)=NN2c1ccccc1 | 5 (≈ 11 µM) | 2.5 (≈ 5.5 µM) | 2.5 µg/mL (≈ 5.5 µM) | 5 (≈ 11 µM) | 2.5 (≈ 5.5 µM) | 2.5 (≈ 5.5 µM) | inactive |  |  |  |  |  |  |
| Cc1ccc(N2N=C(c3ccccc3)C(c3ccc(F)cc3)C23CCC2(C3=O)C(c3ccc(F)cc3)C(c3ccccc3)=NN2c2ccc(C)cc2)cc1 (centres undefined) | 10 (≈ 14 µM) | 10 (≈ 14 µM) | 2.5 µg/mL (≈ 3.51 µM) | 10 (≈ 14 µM) | 10 (≈ 14 µM) | 10 (≈ 14 µM) | inactive |  |  |  |  |  |  |
| Cc1ccc(/C=C2\CC[C@]3(C2=O)[C@H](c2ccc(C)cc2)C(c2ccccc2)=NN3c2ccccc2)cc1 | 2.5 (≈ 5.18 µM) | 5 (≈ 10.4 µM) | 5 µg/mL (≈ 10.4 µM) | 0.6 (≈ 1.24 µM) | 1.3 (≈ 2.69 µM) | 1.3 (≈ 2.69 µM) | inactive |  |  |  |  |  |  |
| O=C1C2(CCC13C(c1ccc(Cl)cc1)C(c1ccccc1)=NN3c1ccccc1)C(c1ccc(Cl)cc1)C(c1ccccc1)=NN2c1ccccc1 (centres undefined) | 10 (≈ 13.9 µM) | 10 (≈ 13.9 µM) | 10 µg/mL (≈ 13.9 µM) | 10 (≈ 13.9 µM) | 10 (≈ 13.9 µM) | 10 (≈ 13.9 µM) | inactive |  |  |  |  |  |  |
| Cc1ccc(N2N=C(c3ccccc3)C(c3ccc(Cl)cc3)C23CCC2(C3=O)C(c3ccc(Cl)cc3)C(c3ccccc3)=NN2c2ccc(C)cc2)cc1 (centres undefined) | 10 (≈ 13.4 µM) | 10 (≈ 13.4 µM) | 10 µg/mL (≈ 13.4 µM) | 10 (≈ 13.4 µM) | 5 (≈ 6.7 µM) | 10 (≈ 13.4 µM) | inactive |  |  |  |  |  |  |
| C[C@@H]1[C@H](O)[C@@H](C)/C=C/C=C/C=C/C=C/C=C/C=C/C=C/[C@H](O[C@@H]2O[C@H](C)[C@@H](O)[C@H](N)[C@@H]2O)C[C@@H]2O[C@](O)(C[C@@H](O)C[C@@H](O)[C@H](O)CC[C@@H](O)C[C@@H](O)CC(=O)O[C@H]1C)C[C@H](O)[C@H]2C(=O)O [AMPHOTERICIN B] |  |  | inactive |  |  |  |  | inactive | inactive | inactive | inactive | inactive | 4 (≈ 4.33 µM) |
